# Source: ChEMBL document CHEMBL1143387, “Synthesis of 18F-labelled 2-(4'-fluorophenyl)-1,3-benzothiazole and evaluation as amyloid imaging agent in comparison with [11C]PIB” (Bioorg Med Chem Lett, 2009)
# Columns and labels:
# [1] = Partition coefficient, log P at pH 7.4; format: physicochemical; details: octanol/water
# [2] = Biodistribution in NMRI mouse urine at 3.7 MBq/mL after 60 mins by gamma counter; format: ADME, organism-based; details: in vivo, 1 h
# Method in brief: (§1)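 Male NMRI mice (30–40 g), anaesthetised by ip Hypnorm (0.1 ml), given 0.1 ml diluted tracer via tail vein (ethanol ≤10%, THF ≤0.02%). Killed by decapitation at 2 or 60 min pi, n = 4 per time point. Blood and organs dissected and weighed, radioactivity gamma-counted with background correction. Reported as % ID or % ID/g; total blood activity assumes blood mass 7% of body mass.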
# [3] = Biodistribution in NMRI mouse liver/gallbladder at 3.7 MBq/mL after 60 mins by gamma counter; format: ADME, organism-based; details: in vivo, 1 h; method in brief: as §1
# Liver [4] = test: Biodistribution in NMRI mouse liver at 3.7 MBq/mL after 2 mins by gamma counter; format: ADME, organism-based; details: in vivo; method in brief: as §1
# Blood [5] = test: Biodistribution in NMRI mouse blood at 3.7 MBq/mL after 60 mins by gamma counter; format: ADME, organism-based; details: in vivo, 1 h; method in brief: as §1
# Kidney [6] = test: Biodistribution in NMRI mouse kidneys assessed per gram of tissue at 3.7 MBq/mL after 2 mins by gamma counter; format: ADME, organism-based; details: in vivo; method in brief: as §1
# Intestine = test: Biodistribution in NMRI mouse intestine at 3.7 MBq/mL after 2 mins by gamma counter; format: ADME, organism-based; details: in vivo; method in brief: as §1
# Cerebellum [7] = test: Biodistribution in NMRI mouse cerebellum assessed per gram of tissue at 3.7 MBq/mL after 60 mins by gamma counter; format: ADME, organism-based; details: in vivo, 1 h; method in brief: as §1
# Lung [8] = test: Biodistribution in NMRI mouse lungs assessed per gram of tissue at 3.7 MBq/mL after 2 mins by gamma counter; format: ADME, organism-based; details: in vivo; method in brief: as §1
# Kidney [9] = test: Biodistribution in NMRI mouse kidneys at 3.7 MBq/mL after 60 mins by gamma counter; format: ADME, organism-based; details: in vivo, 1 h; method in brief: as §1
# Kidney [10] = test: Biodistribution in NMRI mouse kidneys at 3.7 MBq/mL after 2 mins by gamma counter; format: ADME, organism-based; details: in vivo; method in brief: as §1
# Liver [11] = test: Biodistribution in NMRI mouse liver assessed per gram of tissue at 3.7 MBq/mL after 60 mins by gamma counter; format: ADME, organism-based; details: in vivo, 1 h; method in brief: as §1
# Liver [12] = test: Biodistribution in NMRI mouse liver at 3.7 MBq/mL after 60 mins by gamma counter; format: ADME, organism-based; details: in vivo, 1 h; method in brief: as §1
# Kidney [13] = test: Biodistribution in NMRI mouse kidneys assessed per gram of tissue at 3.7 MBq/mL after 60 mins by gamma counter; format: ADME, organism-based; details: in vivo, 1 h; method in brief: as §1
# Lung [14] = test: Biodistribution in NMRI mouse lungs at 3.7 MBq/mL after 60 mins by gamma counter; format: ADME, organism-based; details: in vivo, 1 h; method in brief: as §1
# Blood [15] = test: Biodistribution in NMRI mouse blood assessed per gram of tissue at 3.7 MBq/mL after 60 mins by gamma counter; format: ADME, organism-based; details: in vivo, 1 h; method in brief: as §1
# Cerebellum [16] = test: Biodistribution in NMRI mouse cerebellum assessed per gram of tissue at 3.7 MBq/mL after 2 mins by gamma counter; format: ADME, organism-based; details: in vivo; method in brief: as §1
# [17] = Biodistribution in NMRI mouse cerebrum assessed per gram of tissue at 3.7 MBq/mL after 60 mins by gamma counter; format: ADME, organism-based; details: in vivo, 1 h; method in brief: as §1
# Blood [18] = test: Biodistribution in NMRI mouse blood at 3.7 MBq/mL after 2 mins by gamma counter; format: ADME, organism-based; details: in vivo; method in brief: as §1
# Lung [19] = test: Biodistribution in NMRI mouse lungs assessed per gram of tissue at 3.7 MBq/mL after 60 mins by gamma counter; format: ADME, organism-based; details: in vivo, 1 h; method in brief: as §1
# [20] = Biodistribution in NMRI mouse cerebrum at 3.7 MBq/mL after 2 mins by gamma counter; format: ADME, organism-based; details: in vivo; method in brief: as §1
# Cerebellum [21] = test: Biodistribution in NMRI mouse cerebellum at 3.7 MBq/mL after 60 mins by gamma counter; format: ADME, organism-based; details: in vivo, 1 h; method in brief: as §1
# [22] = Biodistribution in NMRI mouse urine at 3.7 MBq/mL after 2 mins by gamma counter; format: ADME, organism-based; details: in vivo; method in brief: as §1
# [23] = Biodistribution in NMRI mouse cerebrum assessed per gram of tissue at 3.7 MBq/mL after 2 mins by gamma counter; format: ADME, organism-based; details: in vivo; method in brief: as §1
# [24] = Biodistribution in NMRI mouse cerebrum at 3.7 MBq/mL after 60 mins by gamma counter; format: ADME, organism-based; details: in vivo, 1 h; method in brief: as §1
# Blood [25] = test: Biodistribution in NMRI mouse blood assessed per gram of tissue at 3.7 MBq/mL after 2 mins by gamma counter; format: ADME, organism-based; details: in vivo; method in brief: as §1
# Liver [26] = test: Biodistribution in NMRI mouse liver assessed per gram of tissue at 3.7 MBq/mL after 2 mins by gamma counter; format: ADME, organism-based; details: in vivo; method in brief: as §1
# Cerebellum [27] = test: Biodistribution in NMRI mouse cerebellum at 3.7 MBq/mL after 2 mins by gamma counter; format: ADME, organism-based; details: in vivo; method in brief: as §1
# [28] = Biodistribution in NMRI mouse liver/gallbladder at 3.7 MBq/mL after 2 mins by gamma counter; format: ADME, organism-based; details: in vivo; method in brief: as §1
# Lung [29] = test: Biodistribution in NMRI mouse lungs at 3.7 MBq/mL after 2 mins by gamma counter; format: ADME, organism-based; details: in vivo; method in brief: as §1
smiles,measurement,setting,value
[18F]c1ccc(-c2nc3ccccc3s2)cc1,logD,[1],2.86
same,Activity,[2],15.5 %ID
same,Activity,[3],49.4 %ID
same,Activity,Liver [4],21.8 %ID
same,Activity,Blood [5],1.8 %ID
same,Activity,Kidney [6],17.9 % ID/g
same,Activity,Intestine,8.5 %ID
same,Activity,Cerebellum [7],0.21 % ID/g
same,Activity,Lung [8],13.8 % ID/g
same,Activity,Kidney [9],5.9 %ID
same,Activity,Kidney [10],11.4 %ID
same,Activity,Liver [11],5.3 % ID/g
same,Activity,Liver [12],11.7 %ID
same,Activity,Kidney [13],8.2 % ID/g
same,Activity,Lung [14],0.4 %ID
same,Activity,Blood [15],0.6 % ID/g
same,Activity,Cerebellum [16],3.35 % ID/g
same,Activity,[17],0.21 % ID/g
same,Activity,Blood [18],7.8 %ID
same,Activity,Lung [19],1.5 % ID/g
same,Activity,[20],1.03 %ID
same,Activity,Cerebellum [21],0.02 %ID
same,Activity,[22],0.6 %ID
same,Activity,[23],3.2 % ID/g
same,Activity,[24],0.07 %ID
same,Activity,Blood [25],2.9 % ID/g
same,Activity,Liver [26],10.2 % ID/g
same,Activity,Cerebellum [27],0.33 %ID
same,Activity,[28],30.3 %ID
same,Activity,Lung [29],3.9 %ID
